Runt-SMMHC FRET: blocks binding of human RUNX1 Runt domain to CBFb-SMMHC; Q01196+Q13951; Cerulean-Runt/Venus-CBFb-SMMHC FRET ratio 530/480, 1 h; inhibition, % at 20 µM; 0.74% of 220,000 active;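 active = mean inhibition across duplicate retests at 20 µM reaching about 50%, limit read from the data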;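 note: inhibitors lower the FRET ratio by blocking Runt binding to CBFb-SMMHC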
pCIP destab: lowers stability of the mouse p/CIP coactivator protein; decrease of EGFP signal, % at 10 µM; Q05BA5; 0.01% of 290,000 active; F442A p/CIP-EGFP cells, EGFP fluorescence, 16 h;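 active = EGFP signal decrease of at least 30% at 10 µM or well 3 SD below plate mean, unless failing retest; inactive = the rest, including hits failing retest or dose response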
RanGTP-Imp inh: inhibitors of RanGTP-importin-beta interaction, primary screen, biochemical, FRET, CFP-Ran, YFP-importin-beta, homogeneous. AID 2216. 1.1% of 300,000 active. inhibition, % (concentration not given with the values). cell-free CFP-Ran/YFP-importin-beta FRET ratio;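 active = more than half of the replicate wells show a fall in the fluorescence ratio signal beyond about 16%, limit read from the data, passing the limit was not always enough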
Pemphigus Ab inh: human desmoglein-3 autoantibody binding inhibition. 0.48% of 310,000 active. DSG3-coupled beads, scFv-anti-DSG3-GFP binding, flow cytometry; hits give low values. P32926. binding (percent of control), % at 10 µM;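 active = binding more than 3 SD below its plate's average and above zero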;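 note: hits lower antibody fragment binding to DSG3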
Hck-Nef inh: blocks Nef-activated human Hck kinase. inhibition, % at 20 µM. Recombinant Hck-YEEI plus Nef, Z-Lyte FRET kinase assay. P08631. AID 463187. 0.68% of 220,000 active;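 active = Hck-Nef kinase inhibition above about 50%, limit read from the data; inactive = inhibition below that limit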
Target sequence (P08631 whole entry, looked up): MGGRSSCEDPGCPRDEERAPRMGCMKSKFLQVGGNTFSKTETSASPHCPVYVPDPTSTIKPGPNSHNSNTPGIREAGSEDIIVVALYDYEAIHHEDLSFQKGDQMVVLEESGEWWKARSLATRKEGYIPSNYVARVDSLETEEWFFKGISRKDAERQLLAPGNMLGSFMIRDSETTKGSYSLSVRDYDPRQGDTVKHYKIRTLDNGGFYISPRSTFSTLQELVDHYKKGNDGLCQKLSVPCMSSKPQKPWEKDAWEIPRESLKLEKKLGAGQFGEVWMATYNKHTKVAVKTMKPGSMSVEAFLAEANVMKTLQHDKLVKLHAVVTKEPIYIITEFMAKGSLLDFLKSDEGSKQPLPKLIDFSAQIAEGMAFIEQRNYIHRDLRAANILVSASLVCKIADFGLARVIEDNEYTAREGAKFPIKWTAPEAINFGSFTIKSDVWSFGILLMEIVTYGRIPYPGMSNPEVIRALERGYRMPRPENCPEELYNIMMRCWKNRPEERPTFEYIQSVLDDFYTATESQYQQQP
Runt-CBFb FRET: blocks binding of human RUNX1 Runt domain to CBFb; Q01196+Q13951; inhibition, % at 20 µM; AID 1496; 0.46% of 220,000 active; Cerulean-Runt/Venus-CBFb FRET ratio 530/480, 1 h;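 active = inhibition over about 50% at 20 µM in the single-dose screen, limit read from the data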
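test system = Cerulean-tagged RUNX1 Runt domain (FRET donor) fusion protein | reagent = Venus-CBFb binding partner, 100 nM | incubation = protein complex preformed 1 h, compound exposure 1 h, room temperature, dark | detection = FRET fluorescence | read-out basis = loss of energy transfer signal | controls = 5 µM unlabeled CBFb as full-inhibition high control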
Large screens that a line does not name were inactive. This is a sample that favours compounds with a hit; in the whole collection about 2.1% have one here.

CCn1nc(NC(=O)c2ccncc2)c2cc3ccccc3nc21	none
Cc1cccn2c(=O)c3cc(C(=O)NC4CCCC4)c(=N)n(C4CCCCC4)c3nc12	RanGTP-Imp inh 175 (no result: Runt-SMMHC FRET, Pemphigus Ab inh, Hck-Nef inh, Runt-CBFb FRET)
O=C(O)C=C1CCN(c2ncc(C(F)(F)F)cc2Cl)CC1	none (no result: Pemphigus Ab inh)
CC12CCC(C(=O)OC3CCCCC3)(OC1=O)C2(C)C (configuration not stated)	none (no result: Runt-SMMHC FRET, Hck-Nef inh, Runt-CBFb FRET)
COCCNC(=O)c1cc2c(=O)n3cccc(C)c3nc2n1C	none (no result: Hck-Nef inh)
Cc1ccc(NC(=O)COC(=O)CN2C(=O)NC3(CCCC3)C2=O)cc1S(=O)(=O)N(C)C	none
COc1cccc(C(=O)NNc2c3ccccc3nc3ccccc23)c1	RanGTP-Imp inh 16 (no result: Runt-SMMHC FRET, Hck-Nef inh, Runt-CBFb FRET)
Cc1cc(NC(=O)CCCN2C(=O)/C(=C/c3cccs3)SC2=S)no1	Pemphigus Ab inh 16
Cc1cc(O)c2c(c1O)C(=O)[C@]13C(=C2O)C(=O)[C@@H]2[C@@H](O)[C@H]1[C@@H]1[C@H](O)[C@H]3C(=O)C3=C(O)c4c(O)cc(C)c(O)c4C(=O)[C@]312	Pemphigus Ab inh -15 (no result: Runt-SMMHC FRET, pCIP destab, RanGTP-Imp inh, Hck-Nef inh, Runt-CBFb FRET)
CCn1nc(C)c(Br)c1Nc1ccc(Br)cc1	none
CN(CCc1ccccc1)C(=O)c1cccc(NC(=O)Cc2cccc([N+](=O)[O-])c2)c1	none (no result: Runt-SMMHC FRET, pCIP destab, RanGTP-Imp inh, Hck-Nef inh, Runt-CBFb FRET)
COc1cc(C2C3=C(COC3=O)OC(C)(C)Oc3cc4c(cc32)OCO4)cc(OC)c1OC (configuration not stated)	none (no result: Runt-SMMHC FRET, pCIP destab, RanGTP-Imp inh, Hck-Nef inh, Runt-CBFb FRET)
CCOC(=O)CN1C(=O)/C(=C/c2ccccc2Br)Oc2ccccc21	Pemphigus Ab inh -3.0 (no result: Runt-SMMHC FRET, Hck-Nef inh, Runt-CBFb FRET)
Cc1ccn2c(=O)nc(SCC(=O)c3ccc(Cl)cc3)nc2c1	none (no result: Runt-SMMHC FRET, pCIP destab, Hck-Nef inh, Runt-CBFb FRET)
COCCCNC(=S)NCCNc1nc2cc(C)cc(C)c2cc1C#N	none
Cc1ccc(NC(=O)CCCN2C(=O)/C(=C/C=C/c3ccccc3)SC2=S)cc1	Pemphigus Ab inh 85
C/C(=C\C(=O)c1ccc(Br)cc1)Nc1ccc(Cl)cc1	Pemphigus Ab inh 78.3
Cc1cc(C(=O)CN2C(=O)c3cccc(N)c3C2=O)c(C)n1Cc1cccs1	Runt-SMMHC FRET 62, RanGTP-Imp inh 66
COc1cccc(CNS(=O)(=O)c2c(C)[nH]c(C)c2C(=O)N2CCCCC2)c1	none (no result: Runt-SMMHC FRET, Pemphigus Ab inh, Hck-Nef inh, Runt-CBFb FRET)
Cc1cc(C)c2nc(NCCCNC(=S)NCCCN(C)C)c(C#N)cc2c1	Runt-SMMHC FRET 89, Runt-CBFb FRET 81
CSc1nc(N(CCO)CCO)c2sc3nc(-c4ccco4)c4c(c3c2n1)CCC4	Hck-Nef inh 77.0 (no result: Pemphigus Ab inh)
Cc1ccc([N+](=O)[O-])c(NC(=O)COC(=O)CCNS(=O)(=O)c2cccs2)c1C	none (no result: Runt-SMMHC FRET, pCIP destab, RanGTP-Imp inh, Hck-Nef inh, Runt-CBFb FRET)
CCOCCCNC(=O)c1cc2c(=O)n3cccc(C)c3nc2n1C	none (no result: Hck-Nef inh)
OC[C@@H](O)[C@H](O)C(/C=N/Nc1ccccc1)=N\Nc1ccccc1	none (no result: Pemphigus Ab inh)
CCOC(=O)c1cc2c(=O)n3cccc(C)c3nc2n(C)c1=N	Hck-Nef inh 148.2 (no result: RanGTP-Imp inh, Pemphigus Ab inh)
O=C(O)CN1C(=O)/C(=C/c2ccccc2Cl)Oc2ccccc21	none (no result: Runt-SMMHC FRET, Hck-Nef inh, Runt-CBFb FRET)
CCOCCCn1c(=N)c(C(N)=S)cc2c(=O)n3cccc(C)c3nc21	RanGTP-Imp inh 173.3 (no result: Runt-SMMHC FRET, Pemphigus Ab inh)
CC(SCc1ccccc1)C(=O)Nc1ccccc1F (configuration not stated)	none (no result: Runt-SMMHC FRET, Hck-Nef inh, Runt-CBFb FRET)
COCCCNc1nc2nonc2nc1N1CCN(Cc2cccc(C)c2)CC1	Runt-SMMHC FRET 82
COc1ccc(Nc2c3c(nc4ccccc24)CCC3)cc1	none (no result: Runt-SMMHC FRET, Hck-Nef inh, Runt-CBFb FRET)
O=C1C=C(c2ccc3[nH]ccc3c2)C[C@@H](c2ccc(Cl)cc2)C1	none (no result: Runt-SMMHC FRET, pCIP destab, RanGTP-Imp inh, Hck-Nef inh, Runt-CBFb FRET)
CC(C)N1CCc2c(sc(NC(=O)c3ccc(S(=O)(=O)N4CCCCC4C)cc3)c2C(N)=O)C1 (configuration not stated)	RanGTP-Imp inh 107.3 (no result: Runt-SMMHC FRET, Hck-Nef inh, Runt-CBFb FRET)
Cc1ccc(NC(=O)COC(=O)CN2C(=O)c3ccccc3C2=O)cc1S(=O)(=O)N(C)C	RanGTP-Imp inh 40
Nc1ccc2c(C(F)(F)F)cc(=O)oc2c1	Runt-SMMHC FRET 61.3, RanGTP-Imp inh 57.2
Cc1ccc2c(c1)C(=O)N(CCCCO)C2=O	Pemphigus Ab inh 69
COc1ccc(Nc2c3ccccc3nc3ccccc23)cc1	RanGTP-Imp inh 67 (no result: Runt-SMMHC FRET, Hck-Nef inh, Runt-CBFb FRET)
Cc1nnc(NC(=O)c2ccc(S(=O)(=O)N3CCCCC3C)cc2)o1 (configuration not stated)	none (no result: Runt-SMMHC FRET, Hck-Nef inh, Runt-CBFb FRET)

Screening results deposited in PubChem BioAssay by several laboratories.
